According to ChEMBL document CHEMBL4130570, “Characteristic α-Acid Derivatives from Humulus lupulus with Antineuroinflammatory Activities” (J Nat Prod, 2017):
Activity calls are given as the source filed them. No cut-off for these calls is given here.

Legend:
BV-2 [1] = assay: Antineuroinflammatory activity in mouse BV2 cells assessed as inhibition of LPS-induced nitric oxide production after 24 hrs by griess assay; type: functional, cell-based; details: BV-2, 24 h
Procedure, shortened: (§1)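 BV2 microglia plated at 5 × 10^4 cells/well, exposed to compound (1, 3, 10, 30, 100 μM) together with LPS 100 ng/mL for 24 h. Nitrite in medium quantified by Griess reagent (1% sulfanilamide; 0.1% naphthylethylenediamine dihydrochloride, 2% phosphoric acid), 15 min at room temperature, absorbance 540 nm. Mean ± SE of three independent experiments.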

BV-2 [2] = assay: Cytotoxicity against mouse BV2 cells assessed as reduction in cell viability at 1 to 100 uM after 24 hrs by MTT assay; type: cell-based; details: bv-2, 24 h
Procedure, shortened: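 BV2 cells after 24 h treatment; supernatant removed, MTT 0.25 mg/mL added for 4 h at 37 °C, formazan dissolved in DMSO, absorbance read at 490 nm.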

BV-2 [3] = assay: Antineuroinflammatory activity in mouse BV2 cells assessed as inhibition of LPS-induced nitric oxide production at 100 uM after 24 hrs by griess assay; type: functional, cell-based; procedure, shortened: as §1

| SMILES | IC50 (BV-2 [1]) | Activity (BV-2 [2]) | inhibition (BV-2 [3]) |
| --- | --- | --- | --- |
| COc1cc(O)c(CC=C(C)C)c2c1C(=O)C[C@@H](c1ccc(O)cc1)O2 | 19.5 µM | Non-Toxic |  |
| CC(C)=CC[C@@]1(O)C(=O)C(C(=O)C(C)C)=C(O)C2=C1OC(C)(C)[C@@H](O)C2 |  | Non-Toxic | Active |
| CC(C)=CC[C@@]1(O)C(=O)C(C(=O)CC(C)C)=C(O)C2=C1OC(C)(C)[C@H](O)C2 |  | Non-Toxic |  |
| CC(C)=CCc1c(O)c2c(c(C(=O)CC(C)C)c1O)O[C@@H](C(C)(C)O)C2 |  | Non-Toxic |  |
| COc1cc(O)c(CC=C(C)C)c(O)c1C(=O)/C=C/c1ccc(O)cc1 [XANTHOHUMOL] | 7.92 µM | Non-Toxic |  |
| CC(C)(O)[C@H]1C[C@@](C(=O)O)([C@H]2CC(=O)OC2(C)C)C(=O)O1 |  | Non-Toxic |  |
| CC(C)=CCc1c(O)cc(O)c2c(=O)cc(C(C)C)oc12 | 21.4 µM | Non-Toxic |  |
| CC(C)=CC[C@@]1(O)C(=O)C(C(=O)C(C)C)=C(O)C2=C1O[C@H](C(C)(C)O)C2 |  | Non-Toxic |  |
| CC(C)=CC[C@@]1(O)C(=O)C(C(=O)CC(C)C)=C(O)C2=C1OC(C)(C)[C@@H](O)C2 |  | Non-Toxic |  |
| CC(C)=CCc1c(O)c2c(c(C(=O)CC(C)C)c1O)O[C@H](C(C)(C)O)C2 |  | Non-Toxic |  |
| CC(C)=CC[C@@]1(O)C(=O)C(C(=O)CC(C)C)=C(O)C2=C1O[C@@H](C(C)(C)O)C2 |  | Non-Toxic |  |
| COc1ccc(/C=C/C(=O)c2c(O)cc(OC)c(CC=C(C)C)c2O)cc1 | 57.7 µM | Non-Toxic |  |
| CC(C)=CCC1(CC=C(C)C)C(=O)C(O)=C(O)C1=O [HULUPINIC ACID] |  | Non-Toxic |  |
| CC(C)=CC[C@@]1(O)C(=O)C(C(=O)CC(C)C)=C(O)C2=C1O[C@H](C(C)(C)O)C2 |  | Non-Toxic |  |
| CC(C)=CCC1=C2O[C@H](C(C)(C)O)C[C@@]2(O)C(=O)C(C(=O)CC(C)C)=C1O |  | Non-Toxic |  |
| CC1(C)C[C@@H](O)[C@@]23CC[C@H](O)[C@@](C)(CC[C@H]12)C3 |  | Non-Toxic |  |
